Data set [1] deals with Rattus norvegicus. In words: Percent inhibition against ethanol-induced gastric lesions in male albino rat was determined at a dose of 5 mg/Kg. It is filed as functional. The following applies: Stomach. The gist of the method:
(§1)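 Charles River male albino rats (190-219 g), food withheld 18-24 h with water available. Drug or vehicle given orally 1 h before ethanol (1 mL per rat po). Rats killed by CO2 asphyxiation 1 h after ethanol. Lesions scored single blind by size (mm2) and number per size category. Percent inhibition taken against the vehicle group mean; ED50 with 95% confidence limits obtained by regression of dose-response data.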

Data set [2] has as its system Rattus norvegicus. In words: Percent inhibition against ethanol-induced gastric lesions in male albino rat was determined at a dose of 25 mg/Kg. The settings on record: Stomach. It is filed as functional. Put shortly:
as §1

In data set [3] the test system is Rattus norvegicus. In words: Percent inhibition against ethanol-induced gastric lesions in male albino rat was determined at a dose of 5 mg/Kg (po). It is filed as functional. The following applies: Stomach. The gist of the method: as §1
For data set [4], the system named is Rattus norvegicus. In words: Percent inhibition against ethanol-induced gastric lesions in male albino rat was determined at a dose of 100 mg/Kg (po). The settings on record: Stomach. It is filed as functional. The gist of the method: as §1
Data set [5] is filed under the species Rattus norvegicus. The experiment in a line: Effective dose against ethanol-induced gastric lesions in male albino rat when given perorally was determined; 2.4-11. It is filed as functional. The settings on record: Stomach, po. Put shortly:
as §1

A short description of data set [6]: Compound was evaluated for lethal activity through acute lethality model when given perorally. It is filed as ADME, organism-based. The following applies: rat, in vivo, po.
For data set [7], the system named is Rattus norvegicus. The experiment in a line: Compound was evaluated for antisecretory action in the pylorus-ligated rat model (PLR) at 100 mg/kg (po); No significant activity at 100 mg/kg. It is filed as functional, organism-based. The gist of the method: (§2)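 Drug or vehicle given orally. After 1 h, rats anesthetized with methohexital (30 mg/kg ip) and the pylorus ligated through a midline incision. Killed by CO2 4 h after surgery. Gastric volume measured and acid titrated to pH 7.0 with 0.1 N NaOH. Total acid output (microequivalents per 4 h) = volume × acid concentration.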

The species named for data set [8] is Rattus norvegicus. The experiment in a line: Effective dose against ethanol-induced gastric lesions in male albino rat when given perorally was determined; 0.2-4.7. It is filed as functional. The settings on record: Stomach, po. The gist of the method: as §1
In data set [9] the test system is Rattus norvegicus. The experiment in a line: Compound was evaluated for activity in stress-induced ulcer rat (po). It is filed as functional. Put shortly:
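Rats dosed po with drug or vehicle 30 min before immobilization in restrainers at 4-5 °C for 3 h, then euthanized. Gastric ulcers graded by size and number, with percent inhibition taken against the control mean.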

The subject of data set [10] is Rattus norvegicus. The experiment in a line: Compound was evaluated for activity against ethanol-induced gastric lesions mg/kg;NS=No significant activity at 25 mg/kg. It is filed as functional, organism-based. Also noted: dose 25 mg/kg. The following applies: Stomach. The gist of the method:
as §1

Data set [11] is filed under the species Rattus norvegicus. The experiment in a line: Compound was evaluated for activity in acute lethality model. It is filed as ADME, organism-based. The settings on record: in vivo.
The species named for data set [12] is Rattus norvegicus. In words: Compound was evaluated for antisecretory action in the pylorus-ligated rat model (PLR). It is filed as functional. Put shortly:
as §2

Data set [13] is filed under the species Rattus norvegicus. In words: Compound was evaluated for activity in stress-induced ulcers. It is filed as functional. The gist of the method:
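Rats dosed po with drug or vehicle 30 min before immobilization in restrainers at 4-5 °C for 3 h, then euthanized. Gastric ulcers graded by size and number, with percent inhibition taken against the control mean. ED50 with 95% confidence limits obtained by regression of dose-response data.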

Data set [14] concerns Rattus norvegicus. The experiment in a line: Percent inhibition against ethanol-induced gastric lesions in male albino rat was determined at a dose of 10 mg/Kg. The following applies: Stomach. It is filed as functional. The gist of the method:
as §1

Data set [15] relates to Rattus norvegicus. The experiment in a line: Percent inhibition against ethanol-induced gastric lesions in male albino rat was determined at a dose of 50 mg/Kg (po). It is filed as functional. The settings on record: Stomach. Put shortly:
as §1

For data set [16], the species on record is Rattus norvegicus. In words: Effective dose against ethanol-induced gastric lesions in male albino rat when given perorally was determined; 1.2-5.9. The following applies: Stomach, po. It is filed as functional. Put shortly:
as §1

The species entered for data set [17] is Rattus norvegicus. In words: Effective dose against ethanol-induced gastric lesions in male albino rat when given perorally was determined; 0.5-1.5. It is filed as functional. The settings on record: Stomach, po. Put shortly: as §1
For data set [18], the species on record is Rattus norvegicus. In words: Compound was evaluated for activity against ethanol-induced gastric lesions. It is filed as functional. The following applies: Stomach. Put shortly:
as §1

The species entered for data set [19] is Rattus norvegicus. The experiment in a line: Compound was evaluated for activity in acute lethality model; NL=Not lethal. It is filed as ADME, organism-based. The settings on record: in vivo.
Data set [20] concerns Rattus norvegicus. The experiment in a line: Compound was evaluated for antisecretory action in the pylorus-ligated rat model (PLR) at 100 mg/kg;NS=No significant activity at 100 mg/kg. It is filed as functional, organism-based. The gist of the method: as §2
The species named for data set [21] is Rattus norvegicus. The experiment in a line: Effective dose against ethanol-induced gastric lesions in male albino rat when given perorally was determined; 3.0-10. It is filed as functional. The following applies: Stomach, po. The gist of the method:
as §1

36 compounds from ChEMBL document CHEMBL1124951, “N-phenyl-2-pyridinecarbothioamides as gastric mucosal protectants” (J Med Chem, 1990) can be followed below.

Molecules are shown by their SMILES. The source made the active and inactive calls. The calls are words filed in the database; no cut-off is given here.

For orientation: inhibition in vivo means the relative decrease from the control value, in per cent. The ED50 is the dose that gives a 50% effect, or the effect in half of the subjects. Broadly, the LD50 is the dose at which mortality reaches 50%. A lower LD50 goes with greater toxicity.

Take `N#CN/C(=N\c1ccccc1)c1ccccn1`: the inhibition in vivo at 5 mg/kg in data set [1] is 37%.

For the compound `Fc1cc(F)cc(NC(=S)c2cccnc2)c1`, in [2], the inhibition in vivo at 25 mg/kg was found to be 55%. With `S=C(Nc1ccc(OCc2ccccc2)cc1)c1ccccn1`, the inhibition in vivo at 5 mg/kg in data set [3] came out at 47%. `Fc1cc(F)cc(NC(=S)c2ccncc2)c1`: the inhibition in vivo at 25 mg/kg in data set [2] stood at 85%.

With `COc1ccc(NC(=S)c2ccccn2)cc1Cl`, the inhibition in vivo at 25 mg/kg in [2] was 44%. For the compound `Fc1ccccc1/N=C(\S)c1ccccn1`, the inhibition in vivo at 100 mg/kg in data set [4] was 69%. Consider `O=C(Nc1cc(F)cc(F)c1)c1ccccn1`, for which the inhibition in vivo at 25 mg/kg in data set [2] was found to be 11%. `S=C(Nc1ccccn1)c1cnccn1` yielded an ED50 in data set [5] of 5.2 mg/kg. On to `CSc1ccc(NC(=S)c2ccccn2)cc1`, for which the inhibition in vivo at 5 mg/kg in data set [3] turned out to be 31%. On to `FC(F)(F)Oc1ccc(NC(=S)c2ccccn2)cc1`, for which the inhibition in vivo at 5 mg/kg in [1] worked out at 35%. In turn, `S=C(Nc1ccccc1)c1ccccn1` showed an LD50 in data set [6] greater than 1000 mg/kg. For the same compound, the ED50 entry in data set [7] was “inactive”. In addition, the ED50 came to 1.1 mg/kg in data set [8] and 10 mg/kg in [9].

For the compound `CNC(=C[N+](=O)[O-])NCCSCc1ccc(CN(C)C)o1` [RANITIDINE], the ED50 result in [10] is “inactive”. Besides, the LD50 entry in data set [11] is recorded as “Not Active”. The ED50 in data set [12] came to 2.4 mg/kg; in [13], 3.6 mg/kg. With `S=C(Nc1cccc(CN2CCOCC2)c1)c1ccccn1`, the inhibition in vivo at 10 mg/kg in data set [14] was found to be 64%. As to `S=C(c1ccccn1)N1CCN(c2ccccc2)CC1`, the inhibition in vivo at 50 mg/kg in [15] was -6%. On to `S=C(Nc1ccccn1)c1ccccn1`, for which it took a dose of 2.6 mg/kg to reach the 50% effect level in data set [16] (ED50). Regarding `S=C(Nc1cccc(CN2CCSCC2)c1)c1ccccn1`, the inhibition in vivo at 10 mg/kg in [14] worked out at 32%.

As to `O=C(Nc1cccc(F)c1)c1ccccn1`, in data set [14], the inhibition in vivo at 10 mg/kg was 24%. For `C[S+]([O-])c1ccc(NC(=S)c2ccccn2)cc1` (centres undefined), the inhibition in vivo at 5 mg/kg in [1] was 54%. Take `Fc1ccc(NC(=S)c2ccccn2)cc1Cl`: the inhibition in vivo at 25 mg/kg in data set [2] came out at 56%. In the case of `S=C(NCc1ccc2c(c1)OCO2)c1ccccn1`, in data set [15], the inhibition in vivo at 50 mg/kg was 11%. As to `S=C(Nc1cc(Cl)cc(Cl)c1)c1ccccn1`, the inhibition in vivo at 25 mg/kg in data set [2] is 89%. As for `CN(C(=S)c1ccccn1)c1cccc(F)c1`, the inhibition in vivo at 10 mg/kg in data set [14] was 31%. Same read-out and setting: to `O=C(O)c1cc(NC(=S)c2ccccn2)ccc1F` belongs 42%. In turn, `Fc1ccc(NC(=S)c2ccccn2)cc1Cn1ccnc1` had an ED50 in data set [17] of 0.9 mg/kg.

Take `CCN(C(=S)c1ccccn1)c1cc(F)cc(F)c1`: the inhibition in vivo at 10 mg/kg in data set [14] worked out at 13%.

`CN(C(=S)c1ccccn1)c1cc(F)cc(F)c1`: in [2], the inhibition in vivo at 25 mg/kg is 40%. As to `O=S(=O)(OC[C@H]1O[C@@H](O[C@]2(COS(=O)(=O)[O][Al]([OH])[OH])O[C@H](OS(=O)(=O)[O][Al]([OH])[OH])[C@@H](OS(=O)(=O)[O][Al]([OH])[OH])[C@@H]2OS(=O)(=O)[O][Al]([OH])[OH])[C@H](OS(=O)(=O)[O][Al]([OH])[OH])[C@@H](OS(=O)(=O)[O][Al]([OH])[OH])[C@@H]1OS(=O)(=O)[O][Al]([OH])[OH])[O][Al]([OH])[OH].[OH][Al]([OH])[OH].[OH][Al]([OH])[OH].[OH][Al]([OH])[OH].[OH][Al]([OH])[OH].[OH][Al]([OH])[OH].[OH][Al]([OH])[OH].[OH][Al]([OH])[OH].[OH][Al]([OH])[OH]`, the median effective dose (ED50) in data set [18] came out at 60 mg/kg. Also, the 50% lethal dose (LD50) entry in data set [19] is listed as “Not lethal”. In addition, in data set [20], the ED50 result is “inactive”. As to `CN1CCN(Cc2cccc(NC(=S)c3ccccn3)c2)CC1`, in data set [14], the inhibition in vivo at 10 mg/kg came out at 10%. On to `S=C(c1ccccn1)N1CCCc2ccccc21`, for which, in [14], the inhibition in vivo at 10 mg/kg is 17%.

Take `S=C(c1ccccn1)N1CCOCC1`: in [15], the inhibition in vivo at 50 mg/kg was 44%. As to `COc1ccc(NC(=S)c2ccccn2)cc1OC`, the inhibition in vivo at 5 mg/kg in data set [3] was 0%.

Consider `FC(F)(F)COc1cccc(NC(=S)c2ccccn2)c1`, for which the inhibition in vivo at 10 mg/kg in data set [14] worked out at 7%. `Cc1ccc(NC(=S)c2ccccn2)cc1Cl`: the inhibition in vivo at 25 mg/kg in [2] is 22%. As for `Cc1ccc(NC(=S)c2ccccn2)cc1F`, the 50% effect level in data set [21] (ED50) was put at a dose of 5.4 mg/kg. For the compound `N#Cc1cc(NC(=S)c2ccccn2)ccc1F`, in [14], the inhibition in vivo at 10 mg/kg was 29%.

`CCOC(=O)c1cc(NC(=S)c2ccccn2)ccc1F`: the inhibition in vivo at 10 mg/kg in data set [14] is 10%.
